Assay results reported in ChEMBL document CHEMBL1137770, “Biological activity of endomorphin and [Dmt1]endomorphin analogs with six-membered proline surrogates in position 2” (Bioorg Med Chem, 2009).
Activity calls are given as the source filed them. Square brackets hold non-standard residues; d marks the D form. Peptide text beside a SMILES is read from it. Inp = O=C(O)C1CCNCC1

What was measured:
[1] = Stability in rat brain homogenates assessed as degradation half life; type: ADME, tissue-based; details: brain homogenate
Summary of the method: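 Pooled rat brain homogenate (in 50 mM Tris-HCl pH 7.4, 10 mg protein/ml aliquot) incubated with 0.5 mM peptide stock at 37 °C for 0-60 min; stopped on ice with 1 M HCl, centrifuged. Remaining peptide peak area regressed as ln(A/A0) versus time for k; t1/2 = ln2/k. Three experiments in duplicate.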

[2] = biological target: Mu-type opioid receptor (Rattus norvegicus, UniProt P33535); experiment: Displacement of [3H]DAMGO from mu opioid receptor in Wistar rat brain membrane; type: cell membranes
Sequence of Mu-type opioid receptor (Rattus norvegicus, UniProt P33535) (P33535 whole entry): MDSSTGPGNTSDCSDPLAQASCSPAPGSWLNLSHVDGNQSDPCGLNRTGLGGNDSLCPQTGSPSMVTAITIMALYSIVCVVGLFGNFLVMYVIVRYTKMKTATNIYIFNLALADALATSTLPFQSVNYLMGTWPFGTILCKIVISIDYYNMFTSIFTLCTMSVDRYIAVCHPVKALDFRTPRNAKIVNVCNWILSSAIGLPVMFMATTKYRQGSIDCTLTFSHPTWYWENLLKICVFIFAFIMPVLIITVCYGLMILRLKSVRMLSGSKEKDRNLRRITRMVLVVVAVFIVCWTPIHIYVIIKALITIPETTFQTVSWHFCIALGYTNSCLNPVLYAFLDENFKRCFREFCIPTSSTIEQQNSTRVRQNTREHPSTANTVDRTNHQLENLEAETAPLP

[3] = biological target: Delta-type opioid receptor (Rattus norvegicus, UniProt P33533); experiment: Displacement of [3H][Ile5,6]deltorphin-2 from delta opioid receptor in Wistar rat brain membrane; type: cell membranes
Sequence of Delta-type opioid receptor (P33533 whole entry): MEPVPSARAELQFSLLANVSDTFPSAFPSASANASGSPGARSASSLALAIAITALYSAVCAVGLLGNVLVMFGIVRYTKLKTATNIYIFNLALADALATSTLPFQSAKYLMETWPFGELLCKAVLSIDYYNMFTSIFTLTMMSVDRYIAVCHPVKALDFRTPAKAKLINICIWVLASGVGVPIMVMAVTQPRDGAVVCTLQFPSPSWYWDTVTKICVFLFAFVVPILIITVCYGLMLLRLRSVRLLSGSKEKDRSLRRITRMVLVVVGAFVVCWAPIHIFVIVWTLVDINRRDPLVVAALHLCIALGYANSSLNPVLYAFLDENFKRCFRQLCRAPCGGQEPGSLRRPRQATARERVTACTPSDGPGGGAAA

[4] = species: Rattus norvegicus; experiment: Selectivity ratio of IC50 for delta opioid receptor to IC50 for mu opioid receptor in Wistar rat brain membrane; type: cell membranes
Summary of the method: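 Wistar rat brain crude membranes incubated 120 min at 25 °C with peptide and 0.5 nM [3H]DAMGO (MOR) or 0.5 nM [3H][Ile5,6]deltorphin-2 (DOR) in 50 mM Tris/HCl pH 7.4 with 5 mM MgCl2, 1 mM EDTA, 100 mM NaCl, bacitracin.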

[5] = system: Mus musculus; experiment: Antinociceptive activity in Swiss albino CD1 mouse assessed as inhibition of paw licking at 100 ng, icv by hot plate test; type: functional, organism-based
Summary of the method: (§1)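 Male Swiss albino CD1 mice (20-22 g), peptide given i.c.v. into left ventricle in 0.9% NaCl. Placed on 55±0.5 °C hot plate 5 min post-injection; latency to paw licking (also rearing, jumping) versus saline-injected controls; cut-off 240 s. Dose-response curves; mean ± SEM, 10 mice per group.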

[6] = system: Mus musculus; experiment: Antinociceptive activity in Swiss albino CD1 mouse assessed as duration of inhibition of paw licking at 3 ng, icv by hot plate test; type: functional
Summary of the method: (§2)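 Male Swiss albino CD1 mice (20-22 g), i.c.v. injection into left ventricle in 0.9% NaCl. Hot plate at 55±0.5 °C; latencies to paw licking, rearing and jumping, cut-off 240 s; saline controls. Time-course readings at 5, 10, 20, 30, 45, 60, 90, 120, 150 and 180 min after dosing; duration of effect recorded.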

[7] = system: Mus musculus; experiment: Antinociceptive activity in Swiss albino CD1 mouse assessed as duration of inhibition of rearing at 3 ng, icv by hot plate test; type: functional; summary of the method: as §2
[8] = system: Mus musculus; experiment: Antinociceptive activity in Swiss albino CD1 mouse assessed as duration of inhibition of jumping at 3 ng, icv by hot plate test; type: functional; summary of the method: as §2
[9] = system: Mus musculus; experiment: Antinociceptive activity in iv dosed Swiss albino CD1 mouse assessed as inhibition of paw licking by hot plate test; type: functional, organism-based
[10] = system: Mus musculus; experiment: Antinociceptive activity in Swiss albino CD1 mouse assessed as duration of inhibition of paw licking at 0.1 ng, icv by hot plate test; type: functional; summary of the method: as §2
[11] = system: Mus musculus; experiment: Antinociceptive activity in icv dosed Swiss albino CD1 mouse assessed as inhibition of paw licking by hot plate test in presence of MOR antagonist beta-funaltrexamine; type: functional, organism-based
Summary of the method: (§3)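 CD1 male mice given peptide i.c.v. in 0.9% NaCl with MOR antagonist β-funaltrexamine (1 µg). Hot plate at 55±0.5 °C, 240 s cut-off; latencies to paw licking, rearing and jumping versus controls. Mean ± SEM of 10 mice per group; two-way ANOVA followed by Student-Newman-Keuls test.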

[12] = system: Mus musculus; experiment: Antinociceptive activity in icv dosed Swiss albino CD1 mouse assessed as inhibition of rearing by hot plate test in presence of MOR antagonist beta-funaltrexamine; type: functional, organism-based; summary of the method: as §3
[13] = system: Mus musculus; experiment: Antinociceptive activity in icv dosed Swiss albino CD1 mouse assessed as inhibition of jumping by hot plate test in presence of MOR antagonist beta-funaltrexamine; type: functional, organism-based; summary of the method: as §3
[14] = system: Mus musculus; experiment: Antinociceptive activity in Swiss albino CD1 mouse assessed as duration of inhibition of rearing at 0.1 ng, icv by hot plate test; type: functional; summary of the method: as §2
[15] = system: Mus musculus; experiment: Antinociceptive activity in Swiss albino CD1 mouse assessed as duration of inhibition of jumping at 0.1 ng, icv by hot plate test; type: functional; summary of the method: as §2
[16] = biological target: T1, Mu-type opioid receptor (Homo sapiens, UniProt P35372); experiment: Binding affinity to recombinant OPRM1 receptor immobilized on biosensor assessed as association rate constant by BIAcore X system
T1 sequence (P35372 whole entry): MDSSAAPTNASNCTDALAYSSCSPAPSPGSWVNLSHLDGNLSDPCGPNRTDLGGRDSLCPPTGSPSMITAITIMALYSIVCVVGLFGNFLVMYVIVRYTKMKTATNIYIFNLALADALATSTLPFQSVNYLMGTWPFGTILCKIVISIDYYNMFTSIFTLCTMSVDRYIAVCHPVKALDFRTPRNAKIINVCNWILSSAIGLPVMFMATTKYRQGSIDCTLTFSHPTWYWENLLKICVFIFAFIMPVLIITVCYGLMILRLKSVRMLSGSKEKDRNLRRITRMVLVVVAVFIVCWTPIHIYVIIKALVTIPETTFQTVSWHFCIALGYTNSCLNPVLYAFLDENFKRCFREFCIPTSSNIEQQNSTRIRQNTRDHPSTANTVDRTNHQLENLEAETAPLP
Summary of the method: (§4)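 Surface plasmon resonance at 37 °C: recombinant OPRM1 protein immobilised on CM5 chip by amine coupling (10 µg/ml in 10 mM sodium acetate, pH 5.0). Peptides at about 0.4 mM in HBS (10 mM HEPES, 150 mM NaCl, 3 mM EDTA, 0.005% P20, pH 7.4) injected 30 s at 20 µl/min; association/dissociation RU fitted for ka and kd.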

[17] = biological target: T1, Mu-type opioid receptor; experiment: Binding affinity to recombinant OPRM1 receptor immobilized on biosensor assessed as dissociation rate constant by BIAcore X system; summary of the method: as §4
[18] = system: Mus musculus; experiment: Antinociceptive activity in icv dosed Swiss albino CD1 mouse assessed as inhibition of paw licking by hot plate test; type: functional, organism-based; summary of the method: as §1
[19] = system: Mus musculus; experiment: Antinociceptive activity in Swiss albino CD1 mouse assessed as inhibition of paw licking at 3 ng, icv by hot plate test; type: functional, organism-based; summary of the method: as §1

SMILES	half-life [1] [min]	IC50 [2] [nM]	IC50 [3] [nM]	Ratio IC50 [4]	further results
NC(=O)[C@H](Cc1ccccc1)NC(=O)[C@H](Cc1c[nH]c2ccccc12)NC(=O)[C@@H]1CCCN1C(=O)[C@@H](N)Cc1ccc(O)cc1 [ENDOMORPHIN-1]	6.02				
NC(=O)[C@H](Cc1ccccc1)NC(=O)[C@H](Cc1c[nH]c2ccccc12)NC(=O)[C@@H]1CCCCN1C(=O)[C@@H](N)Cc1ccc(O)cc1	9.68	20.4	> 1000	> 49	
Cc1cc(O)cc(C)c1C[C@H](N)C(=O)N1CCC[C@@H](C(=O)N[C@@H](Cc2c[nH]c3ccccc23)C(=O)N[C@@H](Cc2ccccc2)C(N)=O)C1	35.8	0.38	89	234	
NC(=O)[C@H](Cc1ccccc1)NC(=O)[C@H](Cc1ccccc1)NC(=O)[C@@H]1CCCN1C(=O)[C@@H](N)Cc1ccc(O)cc1 [ENDOMORPHIN 2]	4.8				Activity [5]: Active; Activity [6]: 50 min; Activity [7]: 50 min; Activity [8]: 50 min
NC(=O)[C@H](Cc1ccccc1)NC(=O)[C@H](Cc1ccccc1)NC(=O)[C@@H]1CCCCN1C(=O)[C@@H](N)Cc1ccc(O)cc1	6.8	80	> 1000	> 12.5	
NC(=O)[C@H](Cc1ccccc1)NC(=O)[C@H](Cc1ccccc1)NC(=O)[C@@H]1CCCN(C(=O)[C@@H](N)Cc2ccc(O)cc2)C1	48	0.04	> 1000	> 1000	Activity [5]: Active; Activity [9]: inactive; Activity [10]: 150 min; AC50 [11]: Not Active; Activity [12]: inactive; Activity [13]: inactive; Activity [14]: 150 min; Activity [15]: 150 min; Ka [16]: 570 M⁻¹ s⁻¹; Kd [17]: 0.55 s⁻¹; Activity [18]: Dose-dependent effect
Cc1cc(O)cc(C)c1C[C@H](N)C(=O)N1CCC[C@@H](C(=O)N[C@@H](Cc2ccccc2)C(=O)N[C@@H](Cc2ccccc2)C(N)=O)C1	30.9	0.035	407	> 1000	Activity [19]: Active; Activity [9]: inactive; Activity [10]: >170 min; AC50 [11]: Not Active; Activity [12]: inactive; Activity [13]: inactive; Activity [14]: >170 min; Activity [15]: >170 min; Ka [16]: 515 M⁻¹ s⁻¹; Kd [17]: 0.29 s⁻¹; Activity [18]: Dose-dependent effect
NC(=O)[C@H](Cc1ccccc1)NC(=O)[C@H](Cc1c[nH]c2ccccc12)NC(=O)[C@@H]1CCCN(C(=O)[C@@H](N)Cc2ccc(O)cc2)C1	29.6	3.55	> 1000	> 281	
NC(=O)[C@H](Cc1ccccc1)NC(=O)[C@H](Cc1c[nH]c2ccccc12)NC(=O)C1CCN(C(=O)[C@@H](N)Cc2ccc(O)cc2)CC1 (H-Y[Inp]WF-NH2)	78.5	401	860	2.15	
